{"source": "ChEMBL document CHEMBL2163325", "about": "“Discovery of phosphoinositide 3-kinases (PI3K) p110β isoform inhibitor 4-[2-hydroxyethyl(1-naphthylmethyl)amino]-6-[(2S)-2-methylmorpholin-4-yl]-1H-pyrimidin-2-one, an effective antithrombotic agent without associated bleeding and insulin resistance” (Bioorg Med Chem Lett, 2012)", "key": {"[1]": {"test": "Toxicity in human adipocytes assessed as inhibition of insulin-induced glucose uptake at 3 to 40 uM", "assay_type": "cell-based", "conditions": "adipocyte; call rule not given here"}, "[2]": {"test": "Oral bioavailability in fasted Beagle dog at 2 umol/kg", "assay_type": "ADME, organism-based, Canis lupus familiaris", "conditions": "in vivo", "method_in_brief": "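Fasted male Beagle dogs, iv and po (N = 2 per route). Parameters derived by noncompartmental analysis of plasma concentrations.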"}, "[3]": {"test": "Fraction unbound in dog plasma after 18 hrs by equilibrium dialysis method", "assay_type": "ADME, cell-free, Canis lupus familiaris", "method_in_brief": "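Unbound plasma fraction determined by equilibrium dialysis, 18 h at 37 °C.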"}, "[4]": {"test": "Solubility of the compound in HBSS buffer at pH 7.4 by LC-MS analysis", "assay_type": "physicochemical"}, "Liver microsomes": {"test_system": "Liver microsomes", "test": "Drug metabolism in human liver microsomes assessed as reactive metabolite formation after 30 mins in presence of glutathione relative to clozapine", "assay_type": "ADME, Microsome", "conditions": "0.5 h", "method_in_brief": "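Incubation with human liver microsomes (1 mg/mL) plus glutathione for 30 min. Summed glutathione-adduct peak areas divided by the major adduct peak area of clozapine control (average, N = 3). Ratio >1 ranked high, 0.25–1 medium, <0.25 low.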"}, "[5]": {"target": "Phosphatidylinositol 4,5-bisphosphate 3-kinase catalytic subunit alpha isoform (Homo sapiens, UniProt P42336)", "test": "Inhibition of human recombinant His6-tagged PI3K p110alpha expressed in baculovirus infected cells using DiC8-PI(4,5)P2 as substrate after 20 mins by AlphaScreen assay"}, "[6]": {"test": "Lipophilicity, log D of the compound at pH 7.4 by HPLC analysis", "assay_type": "physicochemical", "conditions": "buffer", "method_in_brief": "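LogD measured at pH 7.4 by HPLC.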"}, "Homo sapiens": {"species_on_record": "Homo sapiens", "test": "Selectivity ratio of IC50 for human PI3K p110alpha to IC50 for human PI3K p110beta"}, "[7]": {"target": "Phosphatidylinositol 4,5-bisphosphate 3-kinase catalytic subunit gamma isoform (Homo sapiens, UniProt P48736)", "sequence (P48736 whole entry, canonical isoform)": "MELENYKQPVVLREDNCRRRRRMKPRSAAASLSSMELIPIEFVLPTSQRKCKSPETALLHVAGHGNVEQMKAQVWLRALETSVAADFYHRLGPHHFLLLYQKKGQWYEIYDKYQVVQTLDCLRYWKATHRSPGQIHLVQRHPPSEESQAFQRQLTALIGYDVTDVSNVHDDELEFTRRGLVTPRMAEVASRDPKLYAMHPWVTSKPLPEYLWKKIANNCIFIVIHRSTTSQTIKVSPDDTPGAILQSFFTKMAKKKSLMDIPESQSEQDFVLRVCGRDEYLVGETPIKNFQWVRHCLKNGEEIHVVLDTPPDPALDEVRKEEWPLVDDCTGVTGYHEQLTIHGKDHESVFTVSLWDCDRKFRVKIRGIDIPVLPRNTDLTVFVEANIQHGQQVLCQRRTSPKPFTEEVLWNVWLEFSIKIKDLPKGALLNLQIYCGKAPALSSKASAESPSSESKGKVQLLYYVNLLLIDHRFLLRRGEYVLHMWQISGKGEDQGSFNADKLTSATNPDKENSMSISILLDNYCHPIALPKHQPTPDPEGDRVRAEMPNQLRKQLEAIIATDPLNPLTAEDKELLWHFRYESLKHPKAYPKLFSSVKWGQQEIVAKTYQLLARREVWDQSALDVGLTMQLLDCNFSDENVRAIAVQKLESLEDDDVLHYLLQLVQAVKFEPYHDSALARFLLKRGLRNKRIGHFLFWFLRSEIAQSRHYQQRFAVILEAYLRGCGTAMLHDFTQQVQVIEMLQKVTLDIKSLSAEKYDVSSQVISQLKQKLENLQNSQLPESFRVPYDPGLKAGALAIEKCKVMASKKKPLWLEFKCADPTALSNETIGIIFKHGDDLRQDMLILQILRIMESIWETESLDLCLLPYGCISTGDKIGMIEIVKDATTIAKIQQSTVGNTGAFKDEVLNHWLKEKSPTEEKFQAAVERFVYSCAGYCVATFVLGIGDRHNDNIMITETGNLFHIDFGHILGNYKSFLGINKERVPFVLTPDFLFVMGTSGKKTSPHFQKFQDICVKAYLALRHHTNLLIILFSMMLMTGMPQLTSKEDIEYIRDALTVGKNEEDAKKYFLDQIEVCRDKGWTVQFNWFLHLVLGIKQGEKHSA", "test": "Inhibition of human recombinant His6-tagged PI3K […] expressed in baculovirus infected cells using DiC8-PI(4,5)P2 as substrate after 20 mins by AlphaScreen assay"}, "[8]": {"target": "Phosphatidylinositol 4,5-bisphosphate 3-kinase catalytic subunit beta isoform (Homo sapiens, UniProt P42338)", "test": "Inhibition of human PI3K p110beta-mediated AKT phosphorylation at Ser473 in MDA-MB-468 cells after 2 hrs by fluorescence microplate cytometric analysis", "assay_type": "cell-based", "method_in_brief": "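MDA-MB-468 cells kept in DMEM with 10% heat-inactivated FCS and L-glutamine. Seeded at 1500 cells/well, incubated overnight at 37 °C, 5% CO2. Exposed to compound for 2 h. Ser473 phospho-Akt detected with a specific antibody by laser scanning fluorescence microplate cytometry.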"}, "[9]": {"test": "Antiplatelet activity in human platelet rich plasma assessed as inhibition of collagen-induced platelet aggregation by light transmission aggregometry", "assay_type": "functional", "method_in_brief": "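Healthy-donor blood drawn by venipuncture into sodium citrate (11 mM final in blood), then platelet rich plasma prepared. Collagen-induced aggregation measured by light transmission aggregometry, either in an aggregometer or in an in-house 96-well plate format.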"}, "[10]": {"test": "Antiplatelet activity in Beagle dog whole blood assessed as inhibition of ADP-induced platelet aggregation by impedance aggregometry", "assay_type": "functional, tissue-based", "conditions": "Canis lupus familiaris", "method_in_brief": "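Citrated whole blood drawn by venipuncture from healthy human donors or beagle dogs, sodium citrate at 11 mM final in blood. ADP-induced aggregation read by Multiplate impedance aggregometry. N > 3.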"}, "[11]": {"target": "Voltage-gated inwardly rectifying potassium channel KCNH2 (Homo sapiens, UniProt Q12809)", "sequence (Q12809 whole entry)": "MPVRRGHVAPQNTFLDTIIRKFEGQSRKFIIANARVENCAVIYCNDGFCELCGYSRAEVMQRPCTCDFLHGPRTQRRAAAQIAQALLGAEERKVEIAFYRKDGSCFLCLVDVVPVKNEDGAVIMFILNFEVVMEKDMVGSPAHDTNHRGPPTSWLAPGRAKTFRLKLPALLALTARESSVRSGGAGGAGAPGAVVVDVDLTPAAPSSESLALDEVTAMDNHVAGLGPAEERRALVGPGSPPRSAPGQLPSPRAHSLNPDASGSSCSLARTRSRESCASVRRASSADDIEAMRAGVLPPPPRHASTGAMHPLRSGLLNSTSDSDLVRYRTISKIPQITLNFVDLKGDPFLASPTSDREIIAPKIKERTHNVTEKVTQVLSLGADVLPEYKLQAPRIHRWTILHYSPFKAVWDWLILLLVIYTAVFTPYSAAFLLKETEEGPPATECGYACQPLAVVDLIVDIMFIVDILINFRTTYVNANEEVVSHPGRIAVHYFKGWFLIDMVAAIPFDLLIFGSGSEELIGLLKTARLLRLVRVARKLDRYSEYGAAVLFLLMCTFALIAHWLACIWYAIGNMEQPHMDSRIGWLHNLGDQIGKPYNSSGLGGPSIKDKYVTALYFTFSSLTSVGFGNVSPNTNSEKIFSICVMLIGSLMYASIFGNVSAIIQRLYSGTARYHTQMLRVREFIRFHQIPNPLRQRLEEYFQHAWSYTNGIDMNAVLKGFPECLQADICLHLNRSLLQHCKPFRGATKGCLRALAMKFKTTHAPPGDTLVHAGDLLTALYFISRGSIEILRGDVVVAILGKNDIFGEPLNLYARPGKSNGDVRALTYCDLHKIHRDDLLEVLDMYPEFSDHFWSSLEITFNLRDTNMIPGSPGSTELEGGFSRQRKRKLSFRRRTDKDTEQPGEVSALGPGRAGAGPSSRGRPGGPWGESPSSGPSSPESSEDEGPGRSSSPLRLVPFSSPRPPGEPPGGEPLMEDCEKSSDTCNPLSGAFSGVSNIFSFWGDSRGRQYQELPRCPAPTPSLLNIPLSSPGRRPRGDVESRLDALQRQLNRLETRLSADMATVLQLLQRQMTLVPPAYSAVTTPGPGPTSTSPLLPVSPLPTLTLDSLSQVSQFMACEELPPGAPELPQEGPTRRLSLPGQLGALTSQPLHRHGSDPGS", "test": "Inhibition of human ERG expressed in CHO cells at 31.6 uM by patch clamp assay", "assay_type": "cell-based"}, "[12]": {"target": "Sodium channel protein type 5 subunit alpha (Homo sapiens, UniProt Q14524)", "test": "Inhibition of human NaV1.5 expressed in CHO cells at 31.6 uM by patch clamp assay", "assay_type": "cell-based"}, "[13]": {"target": "Voltage-dependent L-type calcium channel subunit alpha-1C (Homo sapiens, UniProt Q13936)", "sequence (Q13936 whole entry)": "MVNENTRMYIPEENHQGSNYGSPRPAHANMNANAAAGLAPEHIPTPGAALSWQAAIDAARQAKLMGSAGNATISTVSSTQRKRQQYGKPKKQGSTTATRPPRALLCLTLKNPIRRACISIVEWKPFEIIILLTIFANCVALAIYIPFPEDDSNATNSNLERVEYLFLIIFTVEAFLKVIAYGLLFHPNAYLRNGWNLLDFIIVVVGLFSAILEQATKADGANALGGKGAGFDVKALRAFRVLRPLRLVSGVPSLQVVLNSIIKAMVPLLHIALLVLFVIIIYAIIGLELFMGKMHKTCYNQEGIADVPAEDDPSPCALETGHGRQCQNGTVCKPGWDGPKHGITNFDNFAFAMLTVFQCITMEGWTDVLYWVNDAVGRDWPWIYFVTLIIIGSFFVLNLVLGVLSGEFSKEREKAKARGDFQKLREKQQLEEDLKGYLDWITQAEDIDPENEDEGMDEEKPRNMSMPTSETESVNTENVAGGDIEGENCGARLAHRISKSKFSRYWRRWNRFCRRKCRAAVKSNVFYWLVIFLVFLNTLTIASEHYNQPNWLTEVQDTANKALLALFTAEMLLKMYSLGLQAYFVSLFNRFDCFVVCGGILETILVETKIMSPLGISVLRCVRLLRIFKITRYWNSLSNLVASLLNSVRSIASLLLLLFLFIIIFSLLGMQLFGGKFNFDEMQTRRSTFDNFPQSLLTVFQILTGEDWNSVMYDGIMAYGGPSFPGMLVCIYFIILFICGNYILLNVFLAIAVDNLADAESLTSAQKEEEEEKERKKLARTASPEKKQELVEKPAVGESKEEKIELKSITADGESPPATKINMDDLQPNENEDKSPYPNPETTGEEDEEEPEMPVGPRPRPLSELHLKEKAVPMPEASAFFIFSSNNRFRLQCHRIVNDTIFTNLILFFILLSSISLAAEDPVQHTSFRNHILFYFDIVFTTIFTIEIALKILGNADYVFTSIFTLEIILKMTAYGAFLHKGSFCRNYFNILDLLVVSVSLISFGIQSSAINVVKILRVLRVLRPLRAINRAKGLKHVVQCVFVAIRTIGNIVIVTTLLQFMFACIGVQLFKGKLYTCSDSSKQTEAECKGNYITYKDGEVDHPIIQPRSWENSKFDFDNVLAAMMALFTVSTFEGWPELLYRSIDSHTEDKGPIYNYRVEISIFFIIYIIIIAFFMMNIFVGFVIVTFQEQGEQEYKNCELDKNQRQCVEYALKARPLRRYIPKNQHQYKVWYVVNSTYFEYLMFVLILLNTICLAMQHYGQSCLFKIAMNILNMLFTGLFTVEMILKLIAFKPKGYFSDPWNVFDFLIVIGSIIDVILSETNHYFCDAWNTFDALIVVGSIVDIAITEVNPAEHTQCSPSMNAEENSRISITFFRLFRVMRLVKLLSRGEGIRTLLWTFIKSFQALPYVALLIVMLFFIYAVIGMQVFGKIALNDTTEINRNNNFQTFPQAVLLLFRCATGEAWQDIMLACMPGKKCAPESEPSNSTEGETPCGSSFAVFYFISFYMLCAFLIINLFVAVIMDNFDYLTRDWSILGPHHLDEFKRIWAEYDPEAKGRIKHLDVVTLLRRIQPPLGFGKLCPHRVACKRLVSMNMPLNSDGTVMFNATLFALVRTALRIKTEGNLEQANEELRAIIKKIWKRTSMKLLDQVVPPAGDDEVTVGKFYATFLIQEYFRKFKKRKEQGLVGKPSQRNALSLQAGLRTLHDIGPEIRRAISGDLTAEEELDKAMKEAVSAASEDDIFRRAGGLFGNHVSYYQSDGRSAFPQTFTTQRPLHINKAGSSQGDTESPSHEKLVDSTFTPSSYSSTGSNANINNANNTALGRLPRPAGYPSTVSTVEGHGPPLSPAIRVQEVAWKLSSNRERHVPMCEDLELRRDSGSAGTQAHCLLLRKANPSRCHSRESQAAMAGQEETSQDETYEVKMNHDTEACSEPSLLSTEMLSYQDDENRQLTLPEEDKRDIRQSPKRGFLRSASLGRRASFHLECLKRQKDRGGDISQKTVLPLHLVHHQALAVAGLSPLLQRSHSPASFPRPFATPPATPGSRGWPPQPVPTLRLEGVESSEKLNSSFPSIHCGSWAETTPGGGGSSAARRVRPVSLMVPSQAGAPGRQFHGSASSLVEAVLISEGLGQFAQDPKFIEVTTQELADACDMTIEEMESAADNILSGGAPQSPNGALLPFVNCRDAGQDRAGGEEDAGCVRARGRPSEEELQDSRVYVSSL", "test": "Inhibition of human CaV1.2 expressed in CHO cells at 31.6 uM by patch clamp assay", "assay_type": "cell-based"}, "[14]": {"target": "T1, A-type voltage-gated potassium channel KCND3 (Homo sapiens, UniProt Q9UK17)", "T1 sequence (Q9UK17 whole entry)": "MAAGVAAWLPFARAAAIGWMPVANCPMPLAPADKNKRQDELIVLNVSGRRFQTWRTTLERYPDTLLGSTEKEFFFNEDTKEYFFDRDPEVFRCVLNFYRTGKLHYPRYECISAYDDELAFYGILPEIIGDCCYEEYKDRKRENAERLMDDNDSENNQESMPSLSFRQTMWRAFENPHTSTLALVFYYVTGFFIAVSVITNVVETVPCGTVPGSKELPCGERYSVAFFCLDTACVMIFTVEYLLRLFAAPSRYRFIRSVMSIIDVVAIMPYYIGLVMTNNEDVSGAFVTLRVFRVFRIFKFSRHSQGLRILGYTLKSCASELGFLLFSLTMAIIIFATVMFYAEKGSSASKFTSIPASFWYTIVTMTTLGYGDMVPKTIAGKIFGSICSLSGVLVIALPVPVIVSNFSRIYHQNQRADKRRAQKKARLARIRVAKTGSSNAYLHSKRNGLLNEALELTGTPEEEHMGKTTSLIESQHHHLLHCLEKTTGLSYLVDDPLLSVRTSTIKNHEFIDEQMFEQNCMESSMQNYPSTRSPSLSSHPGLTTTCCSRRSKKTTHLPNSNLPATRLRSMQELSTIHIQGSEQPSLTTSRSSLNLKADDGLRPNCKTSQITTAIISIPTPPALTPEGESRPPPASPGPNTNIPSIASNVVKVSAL", "test": "Inhibition of human KV4.3 expressed in CHO cells at 31.6 uM by patch clamp assay", "assay_type": "cell-based"}, "[15]": {"target": "Voltage-gated potassium channel, IKs; KCNQ1(Kv7.1)/KCNE1(MinK) (Homo sapiens, UniProt P51787+P15382)", "test": "Inhibition of human IKs expressed in CHO cells at 31.6 uM by patch clamp assay", "assay_type": "cell-based"}, "Canis familiaris": {"test_system": "Canis familiaris", "test": "Antithrombotic activity in Beagle dog assessed as concentration required to increase bleeding time by 2 fold at 15.8 to 591.8 ug/kg, iv administered as bolus infusion for 1 min followed by 8.7 to 378.7 ug/kg/min, iv administered as continuous infusion for 29 mins measured up to 15 mins", "assay_type": "functional, Canis lupus familiaris", "method_in_brief": "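Anaesthetized, intubated, ventilated beagles (N = 2). Femoral artery intima damaged and flow reduced to give cyclic flow reductions. Control period vehicle iv (30% cyclodextrin). Then 5 ascending 30-min periods, each a bolus over 1 min plus continuous infusion for 29 min. Tongue incision bleeding time from 15 min, capped at 15 min. Blood at 20 min for ex vivo aggregation and plasma level. EC50 fitted sigmoidally; EC_BT:2 from an exponential fit.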"}, "Rattus norvegicus": {"test_system": "Rattus norvegicus", "test": "Toxicity in overnight fasted Sprague-Dawley rat assessed as induction of insulin resistance at 0.2 to 1.6 ug/kg/min administered as infusion for 30 mins", "conditions": "in vivo, iv, 0.5 h"}}, "data": [{"smiles": "C[C@H]1CN(c2cc(N(CCO)Cc3cccc4ccccc34)[nH]c(=O)n2)CCO1", "values": [{"measurement": "Activity", "setting": "[1]", "value": "Non-toxic"}, {"measurement": "bioavailability", "setting": "[2]", "value": 25, "unit": "%"}, {"measurement": "fraction unbound at 18 h", "setting": "[3]", "value": 0.3}, {"measurement": "solubility", "setting": "[4]", "value": 100, "unit": "µM"}, {"measurement": "Drug metabolism", "setting": "Liver microsomes", "value": "Not Active"}, {"measurement": "IC50", "setting": "[5]", "value": 27.2, "unit": "µM"}, {"measurement": "logD", "setting": "[6]", "value": 1.9}, {"measurement": "Ratio IC50", "setting": "Homo sapiens", "value": "> 700"}, {"measurement": "IC50", "setting": "[7]", "value": 97.4, "unit": "µM"}, {"measurement": "IC50", "setting": "[8]", "value": 0.195, "unit": "µM"}, {"measurement": "IC50", "setting": "[9]", "value": 0.4, "unit": "µM"}, {"measurement": "IC50", "setting": "[10]", "value": 3.8, "unit": "µM"}, {"measurement": "inhibition (INH)", "setting": "[11]", "value": "Not Active"}, {"measurement": "inhibition (INH)", "setting": "[12]", "value": "Not Active"}, {"measurement": "inhibition (INH)", "setting": "[13]", "value": "Not Active"}, {"measurement": "inhibition (INH)", "setting": "[14]", "value": "Not Active"}, {"measurement": "inhibition (INH)", "setting": "[15]", "value": "Not Active"}, {"measurement": "Activity", "setting": "Canis familiaris", "value": 14.8, "unit": "µM"}, {"measurement": "Activity", "setting": "Rattus norvegicus", "value": "Non-toxic"}]}]}
